From ChEMBL document CHEMBL1123370, “Design and synthesis of conformationally constrained somatostatin analogues with high potency and specificity for mu opioid receptors” (J Med Chem, 1986) come the findings set out here.

One experiment addresses Mu-type opioid receptor (Rattus norvegicus, UniProt P33535). The experiment in a line: Inhibition of binding of [3H]-naloxone to Opioid receptor mu 1 of rat brain membranes. In kind it is cell membranes, Membrane. Summed up: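 The [3H]naloxone (1 nM) displacement used washed Sprague-Dawley rat brain membranes in 50 mM Tris-HCl pH 7.4 containing MgCl2 5 mM, BSA and bacitracin. Incubation ran 120 min at 25 °C across ≥10 analogue concentrations. Binding was terminated by filtration through GF/B filters soaked in 0.1% polyethylenimine. IC50 is mean ± SD of at least three duplicate runs.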

Experiment [1] deals with Delta-type opioid receptor (Rattus norvegicus, UniProt P33533). Kind of experiment: Inhibition of [3H]-DPDPE binding to Opioid receptor delta 1 of rat brain membranes. In kind it is cell membranes, Membrane. Summed up: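 Rat brain membranes were prepared as a sucrose homogenate, spun at 1000g, and washed twice in 50 mM Tris-HCl pH 7.4 with 5 mM MgCl2, BSA 2 mg/mL and bacitracin 20 µg/mL. They were incubated with [3H]DPDPE and at least 10 freshly prepared peptide concentrations for 180 min at 25 °C. Bound ligand was separated by rapid filtration on PEI-pretreated GF/B filters.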

Experiment [2] concerns the target Opioid receptors; mu & delta (Rattus norvegicus) (UniProt P33533+P33535). The experiment in a line: Ratio of receptor binding inhibitory concentrations against mu and delta opioid receptors from rat brain as IC50 (vs [3H]-DPDPE) / IC50 (vs [3H]naloxone). Summed up: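 The ratio is IC50 against [3H]DPDPE (rat brain membranes, 180 min, 25 °C) divided by IC50 against 1 nM [3H]naloxone (120 min, 25 °C). Both assays used Tris-HCl pH 7.4 buffer with MgCl2, BSA and bacitracin, and filtration on PEI-treated GF/B filters.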

Experiment [3] can be described thus: Ratio of receptor binding inhibitory concentrations against somatostatin receptors and mu opioid receptors from rat brain […] / IC50(vs [3H]naloxone).
The species entered for a further experiment is Rattus norvegicus. Kind of experiment: Compound was evaluated for the inhibition of binding of [125I]CGP23996 to rat brain membranes. On the set-up: species or system Membrane. Summed up:
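Whole brains from adult Sprague-Dawley rats (150–200 g) were homogenized 10% w/v in 0.32 M sucrose, spun at 1000g for 10 min, and resuspended in 50 mM Tris-HCl pH 7.4 with 5 mM MgCl2, BSA 2 mg/mL and bacitracin 20 µg/mL (done twice). Membranes were incubated with 0.2 nM [125I]CGP23,996 and ≥10 analogue concentrations for 120 min at 25 °C. Filtration was through 0.1% PEI-treated GF/B filters.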

The term IC50 denotes the concentration that inhibits the measured activity by half. A low value points to inhibition by little substance.

Sequence of Mu-type opioid receptor (P33535 whole entry): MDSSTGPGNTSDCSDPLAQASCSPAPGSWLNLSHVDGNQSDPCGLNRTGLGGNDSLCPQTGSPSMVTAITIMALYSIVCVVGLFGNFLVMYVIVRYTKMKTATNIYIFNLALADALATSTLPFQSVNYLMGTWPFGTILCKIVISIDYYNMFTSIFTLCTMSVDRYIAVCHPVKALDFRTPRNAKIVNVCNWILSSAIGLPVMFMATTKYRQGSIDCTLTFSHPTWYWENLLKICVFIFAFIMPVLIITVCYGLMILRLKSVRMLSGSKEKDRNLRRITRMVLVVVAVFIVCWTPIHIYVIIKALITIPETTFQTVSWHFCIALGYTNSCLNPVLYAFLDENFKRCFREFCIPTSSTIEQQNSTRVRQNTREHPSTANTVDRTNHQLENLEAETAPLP
Sequence of Opioid receptors; mu & delta (Rattus norvegicus) (P33533 whole entry, looked up): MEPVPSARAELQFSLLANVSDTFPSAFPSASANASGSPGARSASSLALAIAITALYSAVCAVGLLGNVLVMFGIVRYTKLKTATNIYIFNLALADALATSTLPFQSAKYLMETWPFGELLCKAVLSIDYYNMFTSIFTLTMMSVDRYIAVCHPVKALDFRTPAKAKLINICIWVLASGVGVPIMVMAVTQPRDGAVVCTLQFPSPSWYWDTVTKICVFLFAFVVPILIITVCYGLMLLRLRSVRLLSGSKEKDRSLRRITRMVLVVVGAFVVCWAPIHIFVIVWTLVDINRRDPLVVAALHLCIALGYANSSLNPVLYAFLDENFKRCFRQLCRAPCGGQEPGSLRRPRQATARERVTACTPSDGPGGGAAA
Sequence of Opioid receptors; mu & delta (Rattus norvegicus) (P33535 whole entry, looked up): as the sequence (P33535 whole entry) above
Sequence of Delta-type opioid receptor (P33533 whole entry): as the sequence (P33533 whole entry, looked up) above

Turning to `CC(C)[C@@H]1NC(=O)[C@H](CCCCN)NC(=O)[C@@H](Cc2c[nH]c3ccccc23)NC(=O)[C@H](Cc2ccc(O)cc2)NC(=O)[C@@H](NC(=O)[C@H](N)Cc2ccccc2)CSSC(C)(C)[C@@H](C(=O)NC(C(N)=O)[C@@H](C)O)NC1=O` (stereo in doubt), the IC50 at Mu-type opioid receptor turned out to be 0.0055 µM; in experiment [1] it was 2 µM.
With `C[C@@H](O)[C@H](NC(=O)[C@@H]1NC(=O)[C@@H]([C@@H](C)O)NC(=O)[C@H](CCCN=C(N)N)NC(=O)[C@@H](Cc2c[nH]c3ccccc23)NC(=O)[C@H](Cc2ccc(O)cc2)NC(=O)[C@@H](NC(=O)[C@H](N)Cc2ccccc2)CSSC1(C)C)C(N)=O`, the Ratio in experiment [2] was determined as 1300; in experiment [3], 4090.
Take `C[C@@H](O)[C@H](NC(=O)[C@H]1CSSC(C)(C)[C@H](NC(=O)[C@H](N)c2ccccc2)C(=O)N[C@@H](Cc2ccccc2)C(=O)N[C@H](Cc2c[nH]c3ccccc23)C(=O)N[C@@H](CCCCN)C(=O)N[C@H]([C@@H](C)O)C(=O)N1)C(=O)O`: the values for the Ratio in experiment [2] and in experiment [3] were 15 and 0.45, respectively.
Regarding `C[C@@H](O)[C@H](NC(=O)[C@H]1NC(=O)[C@H]([C@@H](C)O)NC(=O)[C@H](CCCN=C(N)N)NC(=O)[C@@H](Cc2c[nH]c3ccccc23)NC(=O)[C@H](Cc2ccc(O)cc2)NC(=O)[C@@H](NC(=O)[C@H](N)Cc2ccccc2)CSSC1(C)C)C(N)=O`, the values for the IC50 (on Mu-type opioid receptor; in the experiment listed under Rattus norvegicus; in experiment [1]) were 0.0035 µM, 14.3 µM and 4.5 µM, respectively.
For `CCCC[C@@H]1NC(=O)[C@@H](Cc2c[nH]c3ccccc23)NC(=O)[C@H](Cc2ccc(O)cc2)NC(=O)[C@@H](NC(=O)[C@H](N)Cc2ccccc2)CSSC(C)(C)[C@H](C(=O)N[C@H](C(N)=O)[C@@H](C)O)NC(=O)[C@@H]([C@@H](C)O)NC1=O`, the Ratio in experiment [2] is 580.
With `C[C@@H](O)[C@H](NC(=O)[C@H]1NC(=O)[C@H]([C@@H](C)O)NC(=O)[C@H](CCCCN)NC(=O)[C@@H](Cc2c[nH]c3ccccc23)NC(=O)[C@H](Cc2ccc(O)cc2)NC(=O)[C@@H](NC(=O)[C@H](N)Cc2ccccc2)CSSC1(C)C)C(N)=O`, the half-inhibitory concentration (IC50) at Mu-type opioid receptor is 0.0037 µM; in the experiment filed under Rattus norvegicus it was 0.69 µM; in experiment [1], 8.4 µM.
With `C[C@@H](O)[C@H](NC(=O)[C@@H]1CSSC[C@H](NC(=O)[C@H](N)Cc2ccc(O)cc2)C(=O)N[C@@H](Cc2ccc(O)cc2)C(=O)N[C@H](Cc2c[nH]c3ccccc23)C(=O)N[C@@H](CCCCN)C(=O)N[C@@H]([C@@H](C)O)C(=O)N1)C(=O)O`, the IC50 on Mu-type opioid receptor was 9.1 µM; in the experiment listed under Rattus norvegicus, 18.5 µM; in experiment [1], 27.5 µM.
Take `C[C@@H](O)[C@H](NC(=O)[C@H]1NC(=O)[C@H]([C@@H](C)O)NC(=O)[C@H](CCCCN)NC(=O)[C@H](Cc2c[nH]c3ccccc23)NC(=O)[C@H](Cc2ccc(O)cc2)NC(=O)[C@@H](NC(=O)[C@H](N)Cc2ccccc2)CSSC1(C)C)C(N)=O`: the results for the IC50 (on Mu-type opioid receptor; in the experiment listed under Rattus norvegicus; in experiment [1]) were 1.35 µM, 0.74 µM and above 70 µM, respectively.
In the case of `C[C@@H](O)[C@H](NC(=O)[C@H]1NC(=O)[C@H]([C@@H](C)O)NC(=O)[C@H](CCCCN)NC(=O)[C@@H](Cc2c[nH]c3ccccc23)NC(=O)[C@H](Cc2ccc(O)cc2)NC(=O)[C@@H](NC(=O)[C@H](N)c2ccccc2)CSSC1(C)C)C(N)=O`, the half-maximal inhibitory concentration (IC50) was found to be 0.35 µM on Mu-type opioid receptor, 2.3 µM in the experiment filed under Rattus norvegicus and 2.8 µM in experiment [1].
Regarding `C[C@@H](O)[C@H](NC(=O)[C@@H]1NC(=O)CNC(=O)[C@H](CCCCN)NC(=O)[C@@H](Cc2c[nH]c3ccccc23)NC(=O)[C@H](Cc2ccc(O)cc2)NC(=O)[C@@H](NC(=O)[C@H](N)Cc2ccccc2)CSSC1(C)C)C(N)=O`, the Ratio in experiment [2] was determined as 110; in experiment [3] it was 25.
Turning to `C[C@@H](O)[C@H](NC(=O)[C@H]1CSSC[C@H](NC(=O)[C@H](N)Cc2ccc(O)cc2)C(=O)N[C@@H](Cc2ccc(O)cc2)C(=O)N[C@H](Cc2c[nH]c3ccccc23)C(=O)N[C@@H](CCCCN)C(=O)N[C@H]([C@@H](C)O)C(=O)N1)C(=O)O`, the results for the Ratio in experiment [2] and in experiment [3] were 3 and 2, respectively.
As for `C[C@@H](O)[C@H](NC(=O)[C@@H]1NC(=O)[C@@H]([C@@H](C)O)NC(=O)[C@H](CCCCN)NC(=O)[C@@H](Cc2c[nH]c3ccccc23)NC(=O)[C@H](Cc2ccc(O)cc2)NC(=O)[C@@H](NC(=O)[C@H](N)c2ccccc2)CSSC1(C)C)C(N)=O`, the Ratio in experiment [2] is 8; in experiment [3] it was 6.6.
In the case of `C[C@@H](O)[C@H](NC(=O)[C@@H]1NC(=O)[C@@H]([C@@H](C)O)NC(=O)[C@H](CCCCN)NC(=O)[C@H](Cc2c[nH]c3ccccc23)NC(=O)[C@H](Cc2ccc(O)cc2)NC(=O)[C@@H](NC(=O)[C@H](N)Cc2ccccc2)CSSC1(C)C)C(N)=O`, the Ratio in experiment [2] is above 52; in experiment [3], 0.55.
Turning to `CCCC[C@@H]1NC(=O)[C@@H](Cc2c[nH]c3ccccc23)NC(=O)[C@H](Cc2ccc(O)cc2)NC(=O)[C@@H](NC(=O)[C@H](N)Cc2ccccc2)CSSC(C)(C)[C@@H](C(=O)N[C@H](C(N)=O)[C@@H](C)O)NC(=O)[C@H]([C@@H](C)O)NC1=O`, the values for the IC50 (on Mu-type opioid receptor; in experiment [1]) were 0.0096 µM and 5.6 µM, respectively.
Take `CC(C)[C@H]1NC(=O)[C@H](CCCCN)NC(=O)[C@@H]([C@@H](C)O)NC(=O)[C@H](Cc2ccc(O)cc2)NC(=O)[C@@H](NC(=O)[C@H](N)Cc2ccccc2)CSSC(C)(C)[C@H](C(=O)N[C@H](C(N)=O)[C@@H](C)O)NC1=O`: the Ratio in experiment [2] was found to be 360.
Consider `C[C@@H](O)[C@H](NC(=O)[C@H]1NC(=O)CNC(=O)[C@H](CCCCN)NC(=O)[C@@H](Cc2c[nH]c3ccccc23)NC(=O)[C@H](Cc2ccc(O)cc2)NC(=O)[C@@H](NC(=O)[C@H](N)Cc2ccccc2)CSSC1(C)C)C(N)=O`, for which the results for the IC50 (at Mu-type opioid receptor; in the experiment filed under Rattus norvegicus; in experiment [1]) were 0.539 µM, 13.3 µM and 58 µM, respectively.
For the compound `C[C@@H](O)[C@H](NC(=O)[C@@H]1CSSC(C)(C)[C@H](NC(=O)[C@H](N)c2ccccc2)C(=O)N[C@@H](Cc2ccccc2)C(=O)N[C@H](Cc2c[nH]c3ccccc23)C(=O)N[C@@H](CCCCN)C(=O)N[C@@H]([C@@H](C)O)C(=O)N1)C(=O)O`, the IC50 at Mu-type opioid receptor worked out at 2.1 µM; in the experiment filed under Rattus norvegicus, 0.947 µM; in experiment [1], 32 µM.
Take `C[C@H](N)C(=O)NCC(=O)N[C@H]1CSSC[C@@H](C(=O)O)NC(=O)[C@H](CO)NC(=O)[C@H]([C@@H](C)O)NC(=O)[C@H](Cc2ccccc2)NC(=O)[C@H]([C@@H](C)O)NC(=O)[C@H](CCCCN)NC(=O)[C@H](Cc2c[nH]c3ccccc23)NC(=O)[C@H](Cc2ccccc2)NC(=O)[C@H](Cc2ccccc2)NC(=O)[C@H](CC(N)=O)NC(=O)[C@H](CCCCN)NC1=O`: the Ratio in experiment [3] is 0.0003.
In the case of `C[C@@H](O)[C@H](NC(=O)[C@@H]1NC(=O)[C@@H]([C@@H](C)O)NC(=O)[C@H](CCCCN)NC(=O)[C@@H](Cc2c[nH]c3ccccc23)NC(=O)[C@H](Cc2ccc(O)cc2)NC(=O)[C@@H](NC(=O)[C@H](N)Cc2ccccc2)CSSC1(C)C)C(N)=O`, the Ratio in experiment [2] came out at 2250; in experiment [3] it was 187.
`C[C@@H](O)[C@H](NC(=O)[C@H]1NC(=O)[C@H]([C@@H](C)O)NC(=O)[C@H](CCCN)NC(=O)[C@@H](Cc2c[nH]c3ccccc23)NC(=O)[C@H](Cc2ccc(O)cc2)NC(=O)[C@@H](NC(=O)[C@H](N)Cc2ccccc2)CSSC1(C)C)C(N)=O`: the IC50 is 24.3 µM in the experiment filed under Rattus norvegicus and 13.5 µM in experiment [1].
